Results published in paper PMC9394215 (Journal for Immunotherapy of Cancer, 2022).

Legend:
NTPDase3 = target: T1, NTPDase3 (Homo sapiens, UniProt O75355); test: Malachite green assay, NTPDase3 in COS-7 cell membranes; assay type: biochemical
T1 sequence (O75355 1-529): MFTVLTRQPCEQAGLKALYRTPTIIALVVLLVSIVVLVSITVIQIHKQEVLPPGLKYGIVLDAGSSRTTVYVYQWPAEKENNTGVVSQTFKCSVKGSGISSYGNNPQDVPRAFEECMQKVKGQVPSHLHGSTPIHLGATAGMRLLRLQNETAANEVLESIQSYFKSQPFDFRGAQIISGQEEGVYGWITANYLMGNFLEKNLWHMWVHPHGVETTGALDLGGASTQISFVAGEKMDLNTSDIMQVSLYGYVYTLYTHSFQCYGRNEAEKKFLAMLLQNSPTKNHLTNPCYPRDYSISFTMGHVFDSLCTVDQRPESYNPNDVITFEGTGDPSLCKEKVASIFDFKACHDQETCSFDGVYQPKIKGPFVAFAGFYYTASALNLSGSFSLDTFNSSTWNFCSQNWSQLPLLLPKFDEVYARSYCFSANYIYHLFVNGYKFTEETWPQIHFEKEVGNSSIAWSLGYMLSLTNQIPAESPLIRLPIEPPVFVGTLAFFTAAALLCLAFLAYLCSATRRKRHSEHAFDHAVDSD
In short: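 Human NTPDase2, -3 or -8 was expressed in COS-7 membranes (ca. 100 ng protein, adjusted for 10–20% substrate conversion). Enzyme was preincubated 5 min at 37°C with test compound (50 µM single point, or 0.1–300 µM for curves). It was then incubated 15 min at 37°C with 100 µM ATP in HEPES/CaCl2/MgCl2, pH 7.4, ≤2% DMSO. Malachite green absorbance at 600 nm was corrected by a denatured-enzyme blank; n=3.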

Soluble CD73 = target: T2, Soluble CD73 (Homo sapiens, UniProt P21589); test: CD73 assay with [2,8-3H]AMP; assay type: biochemical
T2 sequence (P21589 27-549 limits assumed): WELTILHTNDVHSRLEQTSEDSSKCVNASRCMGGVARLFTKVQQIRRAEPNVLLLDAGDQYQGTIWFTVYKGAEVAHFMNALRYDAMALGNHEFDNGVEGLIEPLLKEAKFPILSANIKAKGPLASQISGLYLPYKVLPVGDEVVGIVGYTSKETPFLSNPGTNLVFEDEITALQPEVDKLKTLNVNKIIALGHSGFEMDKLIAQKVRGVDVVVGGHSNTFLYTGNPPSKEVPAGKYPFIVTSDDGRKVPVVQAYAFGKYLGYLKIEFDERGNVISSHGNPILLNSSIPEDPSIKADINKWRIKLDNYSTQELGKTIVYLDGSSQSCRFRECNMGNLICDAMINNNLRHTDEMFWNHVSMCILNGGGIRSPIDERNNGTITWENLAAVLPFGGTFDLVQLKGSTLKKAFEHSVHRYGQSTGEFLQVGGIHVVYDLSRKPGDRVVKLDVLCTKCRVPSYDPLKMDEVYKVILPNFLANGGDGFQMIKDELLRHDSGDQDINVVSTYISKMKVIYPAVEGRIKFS
In short: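 A dilution series of test compound was incubated with soluble human CD73 (0.09 µg/mL) and 5.0 µM [2,8-3H]AMP in 25 mM Tris, 140 mM NaCl, 25 mM NaH2PO4, pH 7.4. Incubation ran 25 min at 37°C with shaking. Cold LaCl3/sodium acetate buffer (pH 4.0) precipitated phosphate and unconverted AMP over 30 min on ice. Samples were filtered through GF/B filters and the filtrate collected.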

[1] = ref 61 62; cited from earlier work
[2] = stated without method or reference; cited from earlier work
NPP4 = target: T3, NPP4 (Homo sapiens, UniProt Q9Y6X5); test: NPP4 assay; assay type: biochemical
T3 sequence (Q9Y6X5 16-407 limits assumed): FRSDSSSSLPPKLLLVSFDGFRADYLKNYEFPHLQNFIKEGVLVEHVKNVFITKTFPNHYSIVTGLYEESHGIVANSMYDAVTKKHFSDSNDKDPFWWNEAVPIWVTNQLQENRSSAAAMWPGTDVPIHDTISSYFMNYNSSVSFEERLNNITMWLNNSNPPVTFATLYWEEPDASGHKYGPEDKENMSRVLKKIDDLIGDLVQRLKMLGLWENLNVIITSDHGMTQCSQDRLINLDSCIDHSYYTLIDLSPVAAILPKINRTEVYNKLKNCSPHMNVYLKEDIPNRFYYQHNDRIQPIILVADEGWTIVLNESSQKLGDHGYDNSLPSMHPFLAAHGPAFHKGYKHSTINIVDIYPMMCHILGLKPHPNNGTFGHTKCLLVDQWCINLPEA
In short: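 Purified soluble NPP4 (1200 ng, Sf9-expressed) was incubated with 50 µM test compound, 2% DMSO and 300 µM diadenosine tetraphosphate. Buffer: 10 mM HEPES, 2 mM CaCl2, 1 mM MgCl2, pH 8.0; 90 min at 37°C with shaking. The reaction was heat-stopped (90°C, 5 min) and chilled on ice. Product ATP was quantified by capillary electrophoresis.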

[3] = cited from earlier work
ALK = conditions: ref 59 60; cited from earlier work
NPP5 = target: T4, NPP5 (Homo sapiens, UniProt Q9UJA9); test: NPP5 assay; assay type: biochemical
T4 sequence (Q9UJA9 25-431 limits assumed): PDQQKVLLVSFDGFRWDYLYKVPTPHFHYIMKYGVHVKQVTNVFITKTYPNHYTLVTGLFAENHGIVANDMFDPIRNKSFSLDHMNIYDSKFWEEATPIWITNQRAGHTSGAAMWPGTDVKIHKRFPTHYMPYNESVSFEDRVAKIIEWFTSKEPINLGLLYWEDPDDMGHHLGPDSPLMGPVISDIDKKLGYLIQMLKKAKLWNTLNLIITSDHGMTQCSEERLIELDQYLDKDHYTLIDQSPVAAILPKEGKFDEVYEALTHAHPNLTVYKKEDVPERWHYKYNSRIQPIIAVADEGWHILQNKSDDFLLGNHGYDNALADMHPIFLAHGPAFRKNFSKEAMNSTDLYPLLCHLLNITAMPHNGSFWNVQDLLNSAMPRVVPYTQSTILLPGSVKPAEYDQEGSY
In short: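 Either CD38 (5 ng) or NPP5 (250 ng) was mixed with 50 µM test compound and 100 µM NAD+ as substrate. For CD38 the reaction buffer was 10 mM HEPES, pH 7.4.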

melanoma (MaMel65) cells = test: Extracellular eATP hydrolysis on live melanoma cells; assay type: cell-based, human; conditions: 1, 10, 100 µM, significant at 10 µM, 20 µM eATP
[4] = read-out: % inhibition at 50 µM

## Cc1cc(Nc2ncc(Cl)c(Nc3ccccc3S(=O)(=O)C(C)C)n2)c(OC(C)C)cc1C1CCNCC1 [ceritinib, Ceritinib]
NTPDase3
  IC50: 22.7 ± 4 µM
Soluble CD73
  IC50: > 50 µM
Soluble CD73; [4]
  inhibition at 50 µM: 33%
[1]
  brain permeation: some brain permeation
[2]
  pKb of the piperidine nitrogen: ~10
NPP4
  IC50: > 50 µM
NPP4; [4]
  inhibition at 50 µM: 15%
[3]
  metabolic stability: metabolically highly stable
ALK
  IC50 value against ALK: subnanomolar range
NPP5
  IC50: > 50 µM
NPP5; [4]
  inhibition at 50 µM: 1%
Melanoma (MaMel65) cells
  inhibition of hydrolysis of eATP added to live cells: concentration-dependent inhibition
